The values that follow come from the EternaBench riboswitch data.

The data set deals with MS2 coat protein. Briefly: apparent Kd, MS2 coat protein; higher = weaker binding; RNA-MaP array. The method, boiled down: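 Designed RNAs were produced on an Illumina sequencing chip by transcription of sequenced DNA templates. Binding to fluorescently labeled MS2 coat protein (1.5 nM to 3 μM) was measured at room temperature with or without input ligand. The apparent Kd is the median of per-cluster binding-curve fits. Designs were excluded when measured on fewer than 10 clusters.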

Where [1] appears, read: designed as: ON switch for flavin mononucleotide, no ligand.
The mark [2] stands for this setting: ligand present: flavin mononucleotide, designed as: ON switch for flavin mononucleotide.
Where [3] appears, read: designed as: OFF switch for flavin mononucleotide, no ligand.
Setting [4] is: ligand present: flavin mononucleotide, designed as: OFF switch for flavin mononucleotide.
[5] abbreviates: ligand present: theophylline, designed as: ON switch for theophylline.
Setting [6] is: designed as: OFF switch for tryptophan, no ligand.
The mark [7] stands for this setting: ligand present: tryptophan, designed as: OFF switch for tryptophan.
Setting [8] is: designed as: ON switch for theophylline, no ligand.

Take “UUUAACACCGGCAAGGAUAUUCUACAAAGAACAUGAGGAUCACCCAUGUCAACAAUCUACAUCACGAAGAAGGUGCAUCGGAUUAA”: the “apparent Kd” value runs as follows: under setting [1], 17.4 nM; under setting [2], 9.95 nM.
“AUAUAGGUAGGAUAUACAAUGAAUGGGCACCGUAAAACCAUACAUGAGGAUCACCCAUGUAGAAGGACCGGAAG”: the “apparent Kd” value is, setting by setting: under setting [3], 7.86 nM; under setting [4], 12.5 nM.
Take “GUACACUCCACAGGAUAUGGUGUAGACCCUACGCCAGAAGGGUGCGUGGGUACAUGAGGAUCACCCAUGUUAAGUUUACAUACG”: the “apparent Kd” value reads like this: under setting [3], 12.9 nM; under setting [4], 15.5 nM.
Consider “GGGACCGCAGCGUCAUACAUGAGGAUCACCCAUGUUUUACUAAGAAGGAUUAGGAAAGUAAGCUAAUAGGAUAUUACAAGGACA”, for which the “apparent Kd” value was 22.4 nM under setting [3] and 15.6 nM under setting [4].
Consider “AAGGCGUCAGGAUAUACGUCAUCUUCAAAUAACAUAACAAUACAUGAGGAUCACCCAUGUAGAAGGGACCAGCC”, for which the “apparent Kd” value came to 6.37 nM under setting [3] and 6.46 nM under setting [4].
Take “UCACAGUCCCAGAAGGCCUUGUCAGAUUCAUAAGGAGGAUAUGGAUUACAUGAGGAUCACCCAUGUGAAUACUUACAGAGCAAC”: the “apparent Kd” value amounted to 79.3 nM under setting [1] and 15.4 nM under setting [2].
The like results for “AUAAAAGCCACAUGAGGAUCACCCAUGUAGCAGGAAGCCAGCAAGGAUAUCGCAACAGGAGGGAUCGAGAAGGAGCGUAACUAA” were, in that order, 23.7 nM and 18.2 nM.
As for “UAUAUGAAGGGAGGAUAUGACCGAGAGUAAAUGUCAGAAGGCCCGUUUCUUCACCAACGUCCGGUACAUGAGGAUCACCCAUGU”, the “apparent Kd” value under setting [1] is 11.3 nM and the “apparent Kd” value under setting [2] was found to be 8.86 nM.
Consider “GUAGAGCUCAUAGGAUAUACUCGACCGGAGGCAGUAGAAGGAUGCGUCAAAUACAUGAGGAUCACCCAUGUGAUGGUAAUCGUC”, for which the “apparent Kd” value under setting [3] is 13.6 nM and the “apparent Kd” value under setting [4] came out at 14.4 nM.
As to “AAAUGGACGGCAGGAUAUGGACAAGGAAUAUUACCAGAAGGGCCCUAAUGCUCAUACAUGAGGAUCACCCAUGUUGUAAUCAAU”, the “apparent Kd” value stood at 17.8 nM under setting [3] and 12.7 nM under setting [4].
For “GUGAAACAUGAGGAUCACCCAUGUCAGGAUAUACUAAUGUCCGCUCGAUUGGACCUGUGUAGAAGGGACUGUGA”, the “apparent Kd” value reads like this: under setting [3], 12.7 nM; under setting [4], 17.6 nM.
For “GCGAUAGCUGUCAAGGAUAUGAGGCUGACCACAUGAGGAUCACCCAUGUUUACAACAAAAUAGAUUCAGAAGGUGACAACAAGUAG”, the “apparent Kd” value is, setting by setting: under setting [1], 80.3 nM; under setting [2], 18.1 nM.
Turning to “AGAUCCGGCGUGAGGAUAUAGCAAGCAACUAACGACUAGAAGGCACAUGAGGAUCACCCAUGUCUGUUACACUA”, the “apparent Kd” value was 12.1 nM under setting [3] and 36.7 nM under setting [4].
As to “GUAACACAUGAGGAUCACCCAUGUUCCGAUACCAGUAUUGAAGAUUACCCUUGGCAGCGGGUAGGUCGGAGUGGACGGCCCGAGC”, the “apparent Kd” value under setting [5] was 26.1 nM.
For “ACGAAUCCCGUUCCGUGAGGACAUGAGGAUCACCCAUGUUGCAGAAGGGCCGAGCGGAUGGCGAGGCAGGAUAUGCCACAGAUC”, the “apparent Kd” value was found to be 27.6 nM under setting [3] and 105 nM under setting [4].
On to “ACACCACAGCAGAAGGGUACAUUCUCCACGCGUACAGGAUAUGCGGACUCGGCGUCUCUGACAUGAGGAUCACCCAUGUUUUCU”, for which the “apparent Kd” value by setting is: under setting [1], 85.9 nM; under setting [2], 29.1 nM.
Regarding “CACUACUCCCAAGGAUAUUACGCUACAAAUCUUACUAACAUGAGGAUCACCCAUGUUCGGAACGGAAAGAAGGUGGGCUUAUAC”, the “apparent Kd” value is 9.38 nM under setting [1] and 8.22 nM under setting [2].
On to “GUUUUCAAGUCGGCCGCCACUGAUACAAUCCUCACCGGUUCACAUGAGGAUCACCCAUGUUCGCUCAGGACCGGGACCUUCUGUG”, for which the “apparent Kd” value turned out to be 127 nM under setting [6] and 108 nM under setting [7].
On to “AGCAUGGUUGGAGGAUAUUCCGCCGUAGUGCUGAAUCCCGGACAUGAGGAUCACCCAUGUGAGCGGAAGAAGGCCAAGUUGUCC”, for which the “apparent Kd” value is, setting by setting: under setting [3], 15.5 nM; under setting [4], 63.2 nM.
In the same order, the values of “AACCUACAUGAGGAUCACCCAUGUGAGGAUAUUGCGGUUCUUAGCAUGAGAACCAUACCAAGAAGGCACAGGGC” are 7.53 nM and 23.2 nM.
The like results for “ACGUAGGGCUAGAAGGCUCUAACAAGGUGCCCAUAAAAUAACAUGAGGAUCACCCAUGUUAGUAGAGAGGAUAUAGACUCAUGU” were, in that order, 18.4 nM and 19.3 nM.
“UGCGUGGGAAAGAAGGCGUCCGAAUUGUGGCCACGAGGAUAUUUCCGGCGCACAUGAGGAUCACCCAUGUUCAGCUGGUAGCGU”: the “apparent Kd” value turned out to be 32.5 nM under setting [1] and 22.1 nM under setting [2].
“UACUGUCUAACGGCCGCCACUCAGUCUCGGUUGAUUAUCUUAAGUGACAUGAGGAUCACCCAUGUGAGGACCGGGUUGUGCAUAA”: the “apparent Kd” value runs as follows: under setting [6], 76 nM; under setting [7], 136 nM.
“UCCACACGUCAGAAGGAUGUAUCUACAAUUUUCAUAGGAUAUGACCAUGGAGAUGAUUCCACAUGAGGAUCACCCAUGUCUGCU”: the “apparent Kd” value under setting [3] was 288 nM and the “apparent Kd” value under setting [4] was determined as 239 nM.
As for “AAAACAUGAGGAUCACCCAUGUCCAAAUAAAUACACGGAACUAGAAGGGAAAAUCGAAAUUAAUAUCAGGAUAUAGGCAAAGCA”, the “apparent Kd” value is 53 nM under setting [1] and 42.2 nM under setting [2].
Turning to “GUUACCAUGUCGGCCGCCACUAACAAGGUUAUGGCAAGUCUACACGACAUGAGGAUCACCCAUGUUAGGACCGGGACCCAUACCC”, the “apparent Kd” value under setting [6] is 13.4 nM and the “apparent Kd” value under setting [7] turned out to be 14 nM.
Consider “UCGUAGAUAGUAGGAUAUAAGGCCCUAGAGCAUUUAGAAGGACUUUUGAGACUAACAUGAGGAUCACCCAUGUUUCGCACAUGG”, for which the “apparent Kd” value runs as follows: under setting [1], 297 nM; under setting [2], 171 nM.
Turning to “CCGAAUCAAACUGAUAGUCUACAUGAGGAUCACCCAUGUGAAAAGGAUAUCUUUUGAACUGACGAAGAGAAGGUUUUAGAGGGU”, the “apparent Kd” value worked out at 7.77 nM under setting [3] and 8 nM under setting [4].
In the same order, the values of “AAAUGUGUAUAGGAUAUCUUGACCCACGCAUUCAGAGAAGGAUACACAUGAGGAUCACCCAUGUUGAGACGGAA” are 15.5 nM and 43.9 nM.
In the case of “UUAGUACUAGGAUAUACGAUGGAAAGGAGAGCCUUACAAAUACAUGAGGAUCACCCAUGUAGAAGGAGUUGCCA”, the “apparent Kd” value is, setting by setting: under setting [3], 6.27 nM; under setting [4], 5.93 nM.
In the case of “CGUCACCUAAAAGGAUAUCUACAAUACAGGAUUGCGUCUCACAUGAGGAUCACCCAUGUGUGUCCAGAGAAGGUUUCGGCACGU”, the “apparent Kd” value by setting is: under setting [3], 8.55 nM; under setting [4], 8.34 nM.
In the case of “GGAAGCCGCUAGAAGGAAUAGCACGGGUGCUAAUUAGGAUAUAGUGUCCCAGCACAUGAGGAUCACCCAUGUAUAACACGAUCC”, the “apparent Kd” value under setting [1] was found to be 20.1 nM and the “apparent Kd” value under setting [2] is 16.9 nM.
For the sequence “CCGCCACUACAUGAGGAUCACCCAUGUGAACCGUAGAACAUGAGAAGGUGCCUAAAGCUCGAGGGCAAGGAUAUCAACCGCCGC”, the “apparent Kd” value worked out at 125 nM under setting [1] and 97.5 nM under setting [2].
With “CGAUAUGAGGUCGAUACCAGCAGCUUCAAGCACAUGAGGAUCACCCAUGUCCAUUUUACUUGCCCUUGGCAGCGACUUUGGAAAC”, the “apparent Kd” value under setting [8] came to 39.4 nM and the “apparent Kd” value under setting [5] was 13.8 nM.
As to “CCUUUACAUGAGGAUCACCCAUGUGAAAUGGAUUGCGUAAAUAGAAGGCAUCAGAUCGUACAUGAUGAGGAUAUAUUAUCGAGU”, the “apparent Kd” value under setting [1] was found to be 15.3 nM and the “apparent Kd” value under setting [2] was 7.44 nM.
As for “UAAAUCGAAGGAUAUACAUGUACAAGUAUCCGUCAAAGAGCACAUGAGGAUCACCCAUGUAGAAGGUCGACUAA”, the “apparent Kd” value was 19.2 nM under setting [3] and 57.6 nM under setting [4].
“UAUUAACAAGGAUAUACAUGAGGAUCACCCAUGUGAAACUAUUUUAUAAUAACAACAAGUAGAAGGAGUUAAAA”: the “apparent Kd” value under setting [3] was 13.2 nM and the “apparent Kd” value under setting [4] was 10.8 nM.
For “UUUCUGUUACAGAAGGGAAGGAAACAUGAGGAUCACCCAUGUCCACGCCGUUUACAUUCGGCCGUUCAGGAUAUGUCAUAUUGA”, the “apparent Kd” value under setting [1] was determined as 23.1 nM and the “apparent Kd” value under setting [2] worked out at 17 nM.
Take “CUAUCACAUGAGGAUCACCCAUGUAUGAUAAUCAUAGGAUAUAGUGCCAGCCAUAAUUUACUAGAAGGAUGUUUCU”: the “apparent Kd” value by setting is: under setting [1], 11.7 nM; under setting [2], 10.1 nM.
In the case of “CUAACUCGUGUUAGGAUAUGGUAAGGGCUAGCCACCCAGAAGGAACAUGAGGAUCACCCAUGUCGACAGUCCCG”, the “apparent Kd” value was found to be 17.8 nM under setting [3] and 49.1 nM under setting [4].
Consider “AGUGGGUGUUAUGAUACCAGCGUAAUACACAACAUGAGGAUCACCCAUGUGGAGCCUCGCCGCCCUUGGCAGCAUUGGGCCCGCA”, for which the “apparent Kd” value is, setting by setting: under setting [8], 212 nM; under setting [5], 344 nM.
Turning to “AAUGAAUCCAAGAAGGAACACCAGGCGCACGUAAUCCAACAUGAGGAUCACCCAUGUAUAUUCUGUAAGGAUAUUGGAUUAAAG”, the “apparent Kd” value reads like this: under setting [3], 7.45 nM; under setting [4], 7.24 nM.
In the same order, the values of “AGCCCUCAAUCAGGAUAUGUGUGCAUCUAUUGACUUCUAACUAGACAUGAGGAUCACCCAUGUGAACAGAAGGGAUUGUAAUCA” are 19.9 nM and 19.6 nM.
In the case of “UCAGAAAGAUAGGACCUACAUGAGGAUCACCCAUGUUGCUGUAGAAGGUGCCGUGCCAUCGUGAGCAAGGAUAUACCGAUAUGG”, the “apparent Kd” value is, setting by setting: under setting [3], 22.6 nM; under setting [4], 15.8 nM.
“UAAUCGUAGGCGGCCGCCACUUUUUGGUAGUGUCCAUUGUACACUCACAUGAGGAUCACCCAUGUAAGGACCGGGCCCGCAUCAG”: the “apparent Kd” value worked out at 17 nM under setting [6] and 16.7 nM under setting [7].
Regarding “AAACGAGAGACAGAUACCAGCGCAGGAACGGAGUAUGGUGACAUGAGGAUCACCCAUGUGCGCCCUUGGCAGCUGAGCCGUAUUG”, the “apparent Kd” value is, setting by setting: (designed as: OFF switch for theophylline, no ligand) 27.9 nM; (ligand present: theophylline, designed as: OFF switch for theophylline) 171 nM.
Turning to “GACGGCUCUAAGGAGGAUAUGGGAAUCAGCACAUGAGGAUCACCCAUGUAAAUGCCUCGGCUGAACCAGAAGGCCUUGGUCAGGAC”, the “apparent Kd” value runs as follows: under setting [1], 380 nM; under setting [2], 269 nM.

A word on the apparent Kd: it is the concentration giving half-maximal binding under the conditions of the assay.
